Measured values: paper PMC4684756 (Nature immunology, 2015)
“Also recorded” adds a separate entry of the source.

Assays:
[1] = target: pCPB9 / H-2L^d mini-MHC m31r (murine); experiment: SPR
[2] = target: pCPB7 / H-2L^d mini-MHC m31r (murine); experiment: SPR
[3] = target: pCPE3 / H-2L^d mini-MHC m31r (murine); experiment: SPR
[4] = target: pCPC5 / H-2L^d mini-MHC m31r (murine); experiment: SPR
[5] = target: p4B10 / H-2L^d mini-MHC m31r (murine); experiment: SPR
[6] = target: pCPA12 / H-2L^d mini-MHC m31r (murine); experiment: SPR
CD8+ 42F3 T cells = experiment: IL-2 release dose response of CD8+ 42F3 T cells to peptide-pulsed APCs; assay type: cell-based, murine; settings: for maximal IL-2 response (high / medium / low): transduced CD8+ 42F3 cells, among CD8-dependent agonists; for IL-2 agonist character (in words): titrated IL-2 response in CD8+ 42F3 T cells
Summary of the method: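 Murine 58−/− hybridoma (TCRα−β−) expressing CD8αβ, retrovirally transduced with 42F3 TCR, co-cultured 1:1 with LM1.8-L^dW97R APCs (5x10⁴ cells; grown in RPMI/10% FBS) and titrated peptide for 20 h at 37°C. Peptide stocks were 50mM in DMSO, diluted in RPMI. IL-2 in supernatants was measured by HRP-colorimetric ELISA. EC50 and Emax came from the titration curves.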

42F3 TCR
koff [1]: 0.0668 s⁻¹
koff [2]: 0.0579 s⁻¹
kon [2]: 495000 M⁻¹ s⁻¹
Kd [3]: 700 nM
koff [3]: 0.166 s⁻¹
kon [3]: 58600 M⁻¹ s⁻¹
Kd [4]: 1000 nM
koff [4]: 0.197 s⁻¹
Kd [5]: 10 µM
koff [5]: > 0.5 s⁻¹
Kd [6]: 2000 nM
koff [6]: 0.0579 s⁻¹
kon [6]: 31400 M⁻¹ s⁻¹

FLSPFWFDI [p5E8]
maximal IL-2 response (high / medium / low) (CD8+ 42F3 T cells): high

MPAGRPWDL [pCPE3]
IL-2 agonist character (in words) (CD8+ 42F3 T cells): weak agonist; also recorded: partial agonist

SPAPRPLDL [pCPC5]
IL-2 agonist character (in words) (CD8+ 42F3 T cells): partial IL-2 responses; also recorded: partial agonist

VPYMAEFGM [pCPA12]
IL-2 agonist character (in words) (CD8+ 42F3 T cells): partial IL-2 responses; also recorded: partial agonist
maximal IL-2 response (high / medium / low) (CD8+ 42F3 T cells): medium
